The text below walks through data of article PMC5331736 (Drug testing and analysis, 2014).

The nature of data set [1]: cis to trans isomerization in solution. It counts as physicochemical. To be noted: acetonitrile only.
A further data set deals with 5-HT transporters (SERT) (Rattus norvegicus, UniProt P31652). Nature of the data set: Release assay at SERT, [3H]5-HT preloaded rat brain synaptosomes. The settings on record: for releasing efficacy at SERT (in words): rat brain tissue. Type of data set: biochemical. Put shortly: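 Synaptosomes came from male Sprague-Dawley rat (250–300 g) brains after CO2 euthanasia. They were preloaded to steady state (1 h) with 5 nM [3H]5-HT in Krebs-phosphate buffer containing 1 μM reserpine, plus unlabelled blockers for the other transporters. Preloaded synaptosomes were added to test compound dilutions, and release was stopped by vacuum filtration. Retained radioactivity was measured by scintillation counting. Dose-response; mean ± SD, N = 3–4, triplicate.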
5-HT transporters (SERT), sequence (P31652 whole entry): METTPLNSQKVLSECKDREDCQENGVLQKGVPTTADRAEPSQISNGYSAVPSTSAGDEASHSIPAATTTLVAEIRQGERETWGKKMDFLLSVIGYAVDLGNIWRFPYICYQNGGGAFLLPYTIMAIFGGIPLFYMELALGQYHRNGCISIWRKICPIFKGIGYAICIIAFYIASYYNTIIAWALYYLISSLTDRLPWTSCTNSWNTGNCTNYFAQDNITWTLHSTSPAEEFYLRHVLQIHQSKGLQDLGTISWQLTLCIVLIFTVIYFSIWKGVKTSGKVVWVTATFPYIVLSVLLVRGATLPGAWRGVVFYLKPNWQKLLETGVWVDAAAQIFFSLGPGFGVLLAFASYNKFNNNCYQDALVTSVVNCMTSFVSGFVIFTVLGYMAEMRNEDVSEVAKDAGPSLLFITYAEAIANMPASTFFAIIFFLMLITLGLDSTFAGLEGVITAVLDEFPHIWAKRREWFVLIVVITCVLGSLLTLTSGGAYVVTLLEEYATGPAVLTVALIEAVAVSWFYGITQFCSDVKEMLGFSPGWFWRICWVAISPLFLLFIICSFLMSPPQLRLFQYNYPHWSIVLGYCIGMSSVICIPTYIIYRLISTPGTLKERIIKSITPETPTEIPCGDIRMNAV

Data set [2] addresses dopamine transporters (DAT) (Rattus norvegicus, UniProt P23977). Nature of the data set: Release assay at DAT, [3H]MPP+ preloaded rat brain synaptosomes. It counts as biochemical. To be noted: (EC50 at DAT)^−1/(EC50 at SERT)^−1; higher value indicates greater DAT selectivity. Put shortly: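 Male Sprague-Dawley rat (250–300 g) brain synaptosomes. DAT substrate was 9 nM [3H]MPP+ and SERT substrate 5 nM [3H]5-HT. Buffers held 1 μM reserpine, with unlabelled blockers of competing transporters. Synaptosomes were preloaded for 1 h in Krebs-phosphate buffer, then added to test compound. Filtration stopped release, and retained radioactivity was counted. The ratio comes from dose-response EC50s; N = 3–4, triplicate.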

For a further data set, the target named is SERT (Rattus norvegicus, UniProt P31652). The experiment in a line: Uptake blocking at SERT. It counts as biochemical. To be noted: subsequent experiments, data not shown.
SERT, sequence (P31652 whole entry): as above

The structures appear in SMILES notation.

dopamine transporters (DAT), sequence (P23977 whole entry): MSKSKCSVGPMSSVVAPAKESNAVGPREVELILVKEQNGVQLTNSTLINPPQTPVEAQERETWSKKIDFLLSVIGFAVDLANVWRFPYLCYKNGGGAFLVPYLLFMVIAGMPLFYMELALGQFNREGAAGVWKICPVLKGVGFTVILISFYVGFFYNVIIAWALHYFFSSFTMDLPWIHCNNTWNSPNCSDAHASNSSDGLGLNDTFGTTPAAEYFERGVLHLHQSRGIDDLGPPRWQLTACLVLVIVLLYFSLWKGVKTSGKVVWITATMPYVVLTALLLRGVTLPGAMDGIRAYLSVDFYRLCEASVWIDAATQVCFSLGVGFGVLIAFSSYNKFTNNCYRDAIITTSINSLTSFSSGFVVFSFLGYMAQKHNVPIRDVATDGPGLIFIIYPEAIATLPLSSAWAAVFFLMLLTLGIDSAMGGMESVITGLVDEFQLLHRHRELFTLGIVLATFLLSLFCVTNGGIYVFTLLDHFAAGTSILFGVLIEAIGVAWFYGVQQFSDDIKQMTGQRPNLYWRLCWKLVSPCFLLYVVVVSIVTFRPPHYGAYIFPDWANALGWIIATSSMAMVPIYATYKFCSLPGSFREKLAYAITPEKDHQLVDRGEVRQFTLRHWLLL

As for `C[C@@H]1N=C(N)O[C@@H]1c1ccc2c(c1)OCO2` (racemic) [Cis-MDMAR, (±)-cis-3′,4′-Methylenedioxy-4-methylaminorex], the “cis to trans isomerization” value in data set [1] is reported as “Isomerization did not occur”. Moreover, on 5-HT transporters (SERT), the “releasing efficacy at SERT (in words)” value is given as “fully efficacious releasing agents”. Further, in data set [2], the DAT/SERT ratio is listed as 4.3.
On to `C[C@@H]1N=C(N)O[C@H]1c1ccc2c(c1)OCO2` (racemic) [Trans-MDMAR, (±)-trans-3′,4′-Methylenedioxy-4-methylaminorex], for which the “releasing efficacy at SERT (in words)” value on 5-HT transporters (SERT) is reported as “fully efficacious releasing agents”. Further, in data set [2], the DAT/SERT ratio is listed as 2.0.
In the same order, the values of `Cc1ccc([C@H]2OC(N)=N[C@H]2C)cc1` (relative stereo) [Cis-DMAR, cis-4,4′-dimethylaminorex] are “fully efficacious releasing agents” and 1.6.
As for `Cc1ccc([C@@H]2OC(N)=N[C@H]2C)cc1` (relative stereo) [Trans-DMAR, trans-4,4′-dimethylaminorex], on SERT, the “uptake blocker efficacy at SERT” value is listed as “fully efficacious as an uptake blocker”. The “maximal release at SERT” value on 5-HT transporters (SERT) (efficacy, % of maximal release) is given as 75%. Moreover, on 5-HT transporters (SERT), the “releasing efficacy at SERT (in words)” value is on record as “partial releasing activity”. For the same compound, the DAT/SERT ratio in data set [2] is 2.5.
Turning to `CNC(C)Cc1ccc2c(c1)OCO2` (single isomer, unassigned; (+)) [(+)-MDMA, (+)-3,4-methylenedioxymethamphetamine], the DAT/SERT ratio in data set [2] came out at 0.6.
